These results are taken from ChEMBL document CHEMBL3425463, “The quassinoid isobrucein B reduces inflammatory hyperalgesia and cytokine production by post-transcriptional modulation” (J Nat Prod, 2015).

The test system of data set [1] is Mus musculus. In words: Inhibition of protein synthesis in carrageenan-induced mechanical inflammatory hyperalgesia male C57BL/6 mouse model assessed as inhibition of TNF production in inflamed tissue at 20 mg/kg, sc […] challenge and measured after 3 hrs by ELISA. Also on record: dose 20 mg/kg. It is filed as functional, organism-based. For orientation: An ELISA detects its analyte on a solid surface through an enzyme-linked reagent.

In data set [2] the test system is RAW264.7. Briefly: Inhibition of luminescence emission in mouse RAW264.7 cells transfected with luciferase plasmid containing universal promoter PKG at 70 uM after 6 hrs by luciferase reporter gene assay. It is filed as functional, cell-based. Put shortly: (§1)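 RAW 264.7 cells (5 × 10^5/well) in RPMI-1640 with 2% FBS, transfected with a PGK-promoter luciferase plasmid (1 μg/well) for 6 h at 37 °C, 5% CO2. Then treated 6 h with drug, dexamethasone 1 mM, pyrrolidine dithiocarbamate 500 μM or cycloheximide 70 μM. Cells lysed in Tris/NaCl/Tween buffer, pH 7.5, and luminescence read.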
A general note: In a reporter assay the amount or activity of a reporter protein is the signal.

Data set [3] has as its system Mus musculus. In words: Inhibition of protein synthesis in carrageenan-induced mechanical inflammatory hyperalgesia male C57BL/6 mouse model assessed as inhibition of IL-1beta production in inflamed tissue at 20 mg/kg, sc […] challenge and measured after 3 hrs by ELISA. It is filed as functional, organism-based. Also on record: dose 20 mg/kg.

For data set [4], the system named is RAW264.7. Briefly: Antiinflammatory activity against mouse RAW264.7 cells assessed as reduction of LPS-induced TNF mRNA expression cells at 1 mM treated 30 mins before LPS challenge measured after 3 hrs by qRT-PCR analysis. It is filed as functional, cell-based. In a few lines:
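RAW 264.7 macrophages (1.5 × 10^6 cells/well) in supplemented RPMI-1640 were pretreated with vehicle, test compound or dexamethasone (1 mM) before LPS stimulation. Cells were lysed in TRIzol, and TNF mRNA was measured by quantitative real-time PCR with GAPDH primers. Stock in DMSO diluted in RPMI-1640, final DMSO ≤0.5%.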

Data set [5] concerns RAW264.7. In words: Inhibition of luminescence emission in mouse RAW264.7 cells transfected with luciferase plasmid containing universal promoter PKG at 1 mM after 6 hrs by luciferase reporter gene assay. It is filed as functional, cell-based. Put shortly:
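RAW 264.7 cells (5 × 10^5/well) in RPMI-1640 with 2% FBS were transfected with pmirGLO dual-luciferase plasmid (1 μg/well, PGK universal promoter) by FuGene 6 for 6 h at 37 °C, 5% CO2. Compound was added ([…] as printed) and incubated 6 h. Cells were lysed in TNT buffer, and luciferin luminescence was read. Controls: dexamethasone, PDTC, cycloheximide.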

The test system of data set [6] is RAW264.7. In words: Inhibition of luminescence emission in mouse RAW264.7 cells transfected with luciferase plasmid containing universal promoter PKG at 500 uM after 6 hrs by luciferase reporter gene assay. It is filed as functional, cell-based. In a few lines:
as §1

In data set [7] the test system is RAW264.7. Briefly: Antiinflammatory activity against mouse RAW264.7 cells assessed as reduction of LPS-induced TNF production compound pretreated 30 mins of LPS challenge measured after 4 hrs by ELISA. It is filed as functional, cell-based.
Data set [8] has as its system RAW264.7. Briefly: Antiinflammatory activity against mouse RAW264.7 cells assessed as reduction of LPS-induced KC/CXCL1 production compound pretreated 30 mins of LPS challenge measured after 4 hrs by ELISA. It is filed as functional, cell-based.
For data set [9], the system named is RAW264.7. In words: Inhibition of PMA-induced NF-kappaB activation in mouse RAW264.7 cells assessed as reduction luminescence emission at 0.001 to 10 uM pretreated 30 mins before LPS challenge measured after 4 hrs by luciferase reporter gene assay. It is filed as cell-based. Put shortly:
(§2)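 RAW 264.7 NF-κB-luciferase reporter cells pretreated 30 min (0.001−10 μM) before stimulus: LPS 1 μg/mL, PGN 10 μg/mL, TNF 10 ng/mL or PMA 1 μg/mL. Cells lysed at 4 h; luciferin added, luminescence read. Expressed relative to stimulus alone set at 100%. Dexamethasone 1 mM control. n = 4–5.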

For data set [10], the system named is RAW264.7. In words: Inhibition of LPS-induced NF-kappaB p65 translocation into nucleus in mouse RAW264.7 cells at 10 uM treated 30 mins before LPS challenge by Western blot analysis. It is filed as cell-based. In a few lines: (§3)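 RAW 264.7 cells treated before LPS. Cytoplasmic and nuclear fractions made by hypotonic/high-salt (420 mM NaCl) lysis; Bradford protein assay; 12% SDS-PAGE. Blots: IκB-α (1:1000) on cytoplasmic and p65 (1:300) on nuclear extracts, ECL detection. Nucleophosmin and actin as fraction markers; bands normalized to medium control.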
In general terms: A western blot detects proteins with antibodies after separation by electrophoresis.

For data set [11], the system named is RAW264.7. Briefly: Antiinflammatory activity against mouse RAW264.7 cells assessed as reduction of LPS-induced TNF mRNA expression cells at 10 uM treated 30 mins before LPS challenge measured after 3 hrs by qRT-PCR analysis. It is filed as functional, cell-based.
For data set [12], the system named is Mus musculus. In words: Antihyperalgesic activity in sc dosed male C57BL/6 mouse assessed as reduction in carrageenan-induced mechanical inflammatory hyperalgesia […] and measured after 3 hrs. It is filed as functional, organism-based.
Data set [13] has as its system RAW264.7. In words: Inhibition of luminescence emission in mouse RAW264.7 cells transfected with luciferase plasmid containing universal promoter PKG at 0.1 to 10 uM after 6 hrs by luciferase reporter gene assay. It is filed as functional, cell-based. Put shortly: as §1
The subject of data set [14] is Mus musculus. In words: Antiinflammatory activity in carrageenan-induced mechanical inflammatory hyperalgesia male C57BL/6 mouse model assessed as inhibition of IL-1beta production in inflamed tissue at 5 mg/kg, […] and measured after 3 hrs. It is filed as functional, organism-based. Also on record: dose 5 mg/kg.
Data set [15] has as its system RAW264.7. In words: Antiinflammatory activity against mouse RAW264.7 cells assessed as reduction of LPS-induced IL-1beta production compound pretreated 30 mins of LPS challenge measured after 4 hrs by ELISA. It is filed as functional, cell-based.
The subject of data set [16] is peritoneal macrophages (Mus musculus). Briefly: Cytotoxicity against mouse peritoneal macrophages assessed as cell viability at 0.001 to 10 uM pretreated 30 mins by MTT assay in presence of LPS.
In data set [17] the test system is RAW264.7. Briefly: Inhibition of LPS-induced NF-kappaB activation in mouse RAW264.7 cells assessed as reduction luminescence emission at 0.001 to 10 uM pretreated 30 mins before LPS challenge measured after 4 hrs by luciferase reporter gene assay. It is filed as cell-based. In a few lines: as §2
Data set [18] deals with Mus musculus. In words: Antiinflammatory activity in carrageenan-induced mechanical inflammatory hyperalgesia male C57BL/6 mouse model assessed as inhibition of KC/CXCL1 production in inflamed tissue at 5 mg/kg, […] and measured after 3 hrs. It is filed as functional, organism-based. Also on record: dose 5 mg/kg.
Data set [19] relates to Mus musculus. Briefly: Antiinflammatory activity in carrageenan-induced mechanical inflammatory hyperalgesia male C57BL/6 mouse model assessed as inhibition of TNF level production in inflamed tissue at 5 mg/kg, […] and measured after 3 hrs. It is filed as functional, organism-based. Also on record: dose 5 mg/kg.
For data set [20], the system named is RAW264.7. In words: Inhibition of TNF-induced NF-kappaB activation in mouse RAW264.7 cells assessed as reduction luminescence emission at 0.001 to 10 uM pretreated 30 mins before LPS challenge measured after 4 hrs by luciferase reporter gene assay. It is filed as cell-based. In a few lines:
as §2

Data set [21] relates to Mus musculus. In words: Antihyperalgesic activity in male C57BL/6 mouse assessed as reduction in carrageenan-induced mechanical inflammatory hyperalgesia at 5 mg/kg, […] and measured after 3 hrs. It is filed as functional, organism-based. Also on record: dose 5 mg/kg.
Data set [22] deals with RAW264.7. Briefly: Inhibition of PGN-induced NF-kappaB activation in mouse RAW264.7 cells assessed as reduction luminescence emission at 0.001 to 10 uM pretreated 30 mins before LPS challenge measured after 4 hrs by luciferase reporter gene assay. It is filed as cell-based. In a few lines: as §2
In data set [23] the test system is RAW264.7. In words: Inhibition of NF-kappaB-mediated IkappaBalpha degradation in LPS-induced mouse RAW264.7 cells at 10 uM treated 30 mins before LPS challenge by Western blot analysis. It is filed as cell-based. In a few lines:
as §3

The source made the active and inactive calls. The rule behind the calls is not given here.

Turning to `C[C@@H]1C[C@@H]([C@H](O)CC2CC(=O)NC(=O)C2)C(=O)[C@@H](C)C1`, in the data set on Mus musculus [1], the inhibition entry is “inactive”. The inhibition entry with RAW264.7 [2] and in the data set on Mus musculus [3] was “Active” each time.
For `C[C@@H]1C[C@H]2[C@@H]3CCC4=CC(=O)C=C[C@]4(C)[C@@]3(F)[C@@H](O)C[C@]2(C)[C@@]1(O)C(=O)CO`, the inhibition result with RAW264.7 [4] is “Active”. The inhibition entry in the data set on RAW264.7 [5] was “inactive”.
Consider `S=C(S)N1CCCC1`, for which the inhibition result in the data set on RAW264.7 [6] is “inactive”.
For `COC(=O)[C@@]12OC[C@]34[C@H]([C@@H](O)[C@@H]1O)[C@@]1(C)[C@H](O)C(=O)C=C(C)[C@@H]1C[C@H]3OC(=O)[C@H](OC(C)=O)[C@@H]24` [ISOBRUCEIN B], the inhibition result in the data set on RAW264.7 [7], in the data set with RAW264.7 [8], in the data set with RAW264.7 [13], in the data set on Mus musculus [14], in the data set on RAW264.7 [15] and with Mus musculus [18] was “Active” throughout. Further, the inhibition entry in the data set on Mus musculus [21] is “Active”. In addition, the inhibition result with RAW264.7 [9], in the data set with RAW264.7 [17], in the data set with RAW264.7 [20] and in the data set with RAW264.7 [22] was “Dose-dependent effect” each time. Besides, the result in the data set on RAW264.7 [10] and in the data set on RAW264.7 [23] was inactive. The inhibition entry in the data set on RAW264.7 [11] and with Mus musculus [19] was “inactive” throughout. Also, the Activity result with Mus musculus [12] was “Dose-dependent effect”; in [16], “Non-toxic”.
